# ChEMBL document CHEMBL1135709, “2,6-Di(omega-aminoalkyl)-2,5,6,7-tetrahydropyrazolo[3,4,5-mn]pyrimido[5,6,1-de]acridine-5,7-diones: novel, potent, cytotoxic, and DNA-binding agents” (J Med Chem, 2002)
# How the values were obtained:
# DU-145 [1] = assay: Percent growth of NCI cell line, prostate: DU-145 exposed for 48 hr at 10e-6 concentration; type: functional, Homo sapiens
# Procedure, shortened: (§1)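 NCI panel cell lines exposed 48 h to 10^-8, 10^-6 and 10^-4 M drug; read-out is percent growth at each concentration.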
# Calf thymus DNA = assay: CT-DNA binding required to produce a 50% drop in fluorescence of DNA-bound ethidium.; type: nucleic-acid assay; conditions: Bos taurus
# Procedure, shortened: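 Ethidium displacement from calf thymus DNA in 10 mM Na2HPO4, 10 mM NaH2PO4, 1 mM EDTA, pH 7.0, containing 1.26 μM ethidium bromide and 1 μM CT-DNA. Drug added serially from ~5 mM DMSO stock; 20 °C; fluorescence excitation 546 nm, emission 595 nm. C50 = drug concentration lowering DNA-bound ethidium fluorescence by 50%, mean of three determinations.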
# DU-145 [2] = assay: Percent growth of NCI cell line, prostate: DU-145 exposed for 48 hr at 10e-4 concentration; type: functional, Homo sapiens; procedure, shortened: as §1
# MCF7 [3] = assay: Percent growth of NCI cell line, breast: MCF-7 exposed for 48 hr at 10e-4 concentration; type: functional, Homo sapiens; procedure, shortened: as §1
# [4] = Percent growth of NCI cell line, leucemia K562 exposed for 48 hr at 10e-8 concentration; type: functional, Homo sapiens; procedure, shortened: as §1
# 786-0 [5] = assay: Percent growth of NCI cell line, renal: 786-0 exposed for 48 hr at 10e-6 concentration; type: functional, Homo sapiens; procedure, shortened: as §1
# HT-29 = assay: In vitro cytotoxic potency against HT-29 (human colon adenocarcinoma) cell line.; type: functional, cell-based
# DU-145 [6] = assay: Percent growth of NCI cell line, prostate: DU-145 exposed for 48 hr at 10e-8 concentration; type: functional, Homo sapiens; procedure, shortened: as §1
# HCT-15 [7] = assay: Percent growth of NCI cell line, colon: HCT-15 exposed for 48 hr at 10e-6 concentration; type: functional, Homo sapiens; procedure, shortened: as §1
# [8] = Percent growth of NCI cell line, leucemia K562 exposed for 48 hr at 10e-4 concentration; type: functional, Homo sapiens; procedure, shortened: as §1
# HCT-15 [9] = assay: Percent growth of NCI cell line, colon: HCT-15 exposed for 48 hr at 10e-8 concentration; type: functional, Homo sapiens; procedure, shortened: as §1
# NCI-H460 [10] = assay: Percent growth of NCI cell line, lung-nsc: NCI-H460 exposed for 48 hr at 10e-8 concentration; type: functional, Homo sapiens; procedure, shortened: as §1
# LoVo [11] = assay: Cytotoxicity activity on LoVo human adenocarcinoma cell line after 144 hr of drug exposure; type: functional, cell-based
# Procedure, shortened: (§2)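 LoVo (sensitive) and LoVo/Dx (resistant) human colon adenocarcinoma cells seeded at 2.5 × 10^5 cells/mL medium; drug solutions added to culture.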
# OVCAR-4 [12] = assay: Percent growth of NCI cell line, ovarian: OVCAR-4 exposed for 48 hr at 10e-8 concentration; type: functional, Homo sapiens; procedure, shortened: as §1
# NCI-H460 [13] = assay: Percent growth of NCI cell line, lung-nsc: NCI-H460 exposed for 48 hr at 10e-4 concentration; type: functional, Homo sapiens; procedure, shortened: as §1
# 786-0 [14] = assay: Percent growth of NCI cell line, renal: 786-0 exposed for 48 hr at 10e-4 concentration; type: functional, Homo sapiens; procedure, shortened: as §1
# SNB-19 [15] = assay: Percent growth of NCI cell line, CNS: SNB-19 exposed for 48 hr at 10e-6 concentration; type: functional, Homo sapiens; procedure, shortened: as §1
# [16] = Percent growth of NCI cell line, melanoma: LOX IMVI exposed for 48 hr at 10e-6 concentration; type: functional, Homo sapiens; procedure, shortened: as §1
# [17] = Percent growth of NCI cell line, leucemia K562 exposed for 48 hr at 10e-6 concentration; type: functional, Homo sapiens; procedure, shortened: as §1
# MCF7 [18] = assay: Percent growth of NCI cell line, breast: MCF-7 exposed for 48 hr at 10e-8 concentration; type: functional, Homo sapiens; procedure, shortened: as §1
# 786-0 [19] = assay: Percent growth of NCI cell line, renal: 786-0 exposed for 48 hr at 10e-8 concentration; type: functional, Homo sapiens; procedure, shortened: as §1
# SNB-19 [20] = assay: Percent growth of NCI cell line, CNS: SNB-19 exposed for 48 hr at 10e-4 concentration; type: functional, Homo sapiens; procedure, shortened: as §1
# LoVo [21] = assay: Cytotoxicity activity on LoVo/Dx human adenocarcinoma cell line after 1 hr of drug exposure; type: functional, cell-based
# Procedure, shortened: (§3)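 LoVo (sensitive) and LoVo/Dx (resistant) human colon adenocarcinoma cells seeded at 2.5 × 10^5 cells/mL medium; drug solutions added to culture. IC50 = drug concentration inhibiting cell growth by 50%, assays in triplicate.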
# LoVo [22] = assay: Cytotoxicity activity on LoVo human adenocarcinoma cell line after 1 hr of drug exposure; type: functional, cell-based; procedure, shortened: as §3
# LoVo [23] = assay: Cytotoxicity activity on LoVo/Dx human adenocarcinoma cell line after 144 hr of drug exposure; type: functional, cell-based; procedure, shortened: as §2
# NCI-H460 [24] = assay: Percent growth of NCI cell line, lung-nsc: NCI-H460 exposed for 48 hr at 10e-6 concentration; type: functional, Homo sapiens; procedure, shortened: as §1
# HCT-15 [25] = assay: Percent growth of NCI cell line, colon: HCT-15 exposed for 48 hr at 10e-4 concentration; type: functional, Homo sapiens; procedure, shortened: as §1
# OVCAR-4 [26] = assay: Percent growth of NCI cell line, ovarian: OVCAR-4 exposed for 48 hr at 10e-6 concentration; type: functional, Homo sapiens; procedure, shortened: as §1
# OVCAR-4 [27] = assay: Percent growth of NCI cell line, ovarian: OVCAR-4 exposed for 48 hr at 10e-4 concentration; type: functional, Homo sapiens; procedure, shortened: as §1
# LOX IMVI = assay: Percent growth of NCI cell line, melanoma: LOX IMVI exposed for 48 hr at 10e-8 concentration; type: functional, Homo sapiens; procedure, shortened: as §1
# SNB-19 [28] = assay: Percent growth of NCI cell line, CNS: SNB-19 exposed for 48 hr at 10e-8 concentration; type: functional, Homo sapiens; procedure, shortened: as §1
# MCF7 [29] = assay: Percent growth of NCI cell line, breast: MCF-7 exposed for 48 hr at 10e-6 concentration; type: functional, Homo sapiens; procedure, shortened: as §1
# [30] = Percent growth of NCI cell line, melanoma: LOX IMVI exposed for 48 hr at 10e-4 concentration; type: functional, Homo sapiens; procedure, shortened: as §1
smiles,measurement,setting,value
CN(C)CCn1c(=O)c2ccc3c4c(nn3CCN(C)C)c3cc(N)ccc3n(c1=O)c24,Growth,DU-145 [1],-11%
same,C50,Calf thymus DNA,0.0009 µM
same,Growth,DU-145 [2],-67%
same,Growth,MCF7 [3],-65%
same,Growth,[4],45%
same,Growth,786-0 [5],-44%
same,IC50,HT-29,3.7 nM
same,Growth,DU-145 [6],59%
same,Growth,HCT-15 [7],-25%
same,Growth,[8],-15%
same,Growth,HCT-15 [9],54%
same,Growth,NCI-H460 [10],16%
same,IC50,LoVo [11],0.52 nM
same,Growth,OVCAR-4 [12],55%
same,Growth,NCI-H460 [13],-64%
same,Growth,786-0 [14],-95%
same,Growth,SNB-19 [15],-14%
same,Growth,[16],-28%
same,Growth,[17],7%
same,Growth,MCF7 [18],62%
same,Growth,786-0 [19],23%
same,Growth,SNB-19 [20],-69%
same,IC50,LoVo [21],550 nM
same,IC50,LoVo [22],130 nM
same,IC50,LoVo [23],16 nM
same,Growth,NCI-H460 [24],-28%
same,Growth,HCT-15 [25],-75%
same,Growth,OVCAR-4 [26],-47%
same,Growth,OVCAR-4 [27],-51%
same,Growth,LOX IMVI,47%
same,Growth,SNB-19 [28],43%
same,Growth,MCF7 [29],-6%
same,Growth,[30],-50%
